From ChEMBL document CHEMBL4513216, “Probing the Open Global Health Chemical Diversity Library for Multistage-Active Starting Points for Next-Generation Antimalarials” (ACS Infect Dis, 2020)

Test: Toxicity liver stage against HepG2, at 10uM
Type: cell-based
Parameters: test concentration 10 uM, cell line HepG2-A16-CD81EGFP
Conditions: human, HepG2-A16-CD81EGFP cells; read-out: INHIBITION
Method in brief: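 Uninfected HepG2-A16-CD81EGFP cells, 3 × 10^3 per well, 1536-well, plated on prespotted compound at 10 μM final, parasite-free screening media added to match infected plates; puromycin 10 μM positive, DMSO 0.5% negative; run in parallel with 48 h PbLuc assay at 37 °C, 5% CO2; viability by CellTiter-Glo luminescence, normalized to controls.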

SMILES | cytotoxicity at 10 µM [%]
CCn1nc(C)cc1C(=O)N1C[C@@H]2C[C@@H](c3nnc(C)[nH]3)O[C@@H]2C1 | -1.87
CC(C)c1nn(C)c(N(C)C)c1CNC1CCCCNC1=O (stereo unspecified) | 2.91
CN(C)CCNC(=O)c1ccc2c(-c3nccs3)noc2c1 | 9.28
CNc1oc(COc2ccc3c(c2)OCO3)nc1C#N | -58.3
CCc1cc(NCCCNS(C)(=O)=O)nc(-c2ccncc2)n1 | 3.62
CC(C)c1cn(CC(=O)NC2CC(=O)N(CCc3ccccc3)C2)nn1 (stereo unspecified) | -15.1
COC(=O)[C@H](C)NC(=O)COc1nn(C)c2nc(C)cc(C)c12 | -2.53
COc1ccc(NC(=O)c2nc3ccccc3n(C)c2=O)c(OC)c1 | 0.37
O=C(Cn1cccnc1=O)NCC1Cc2ccccc2O1 (stereo unspecified) | -4.62
CC(C)(C)c1cc(C[C@H]2CNCC[C@H]2CC(=O)Nc2ccccc2)no1 | -2.4
COCCN1CCN(Cc2cccc(C(N)=O)c2)CC1C (stereo unspecified) | 0.794
CC(C)C1CN(S(=O)(=O)c2cccc(C#N)c2)CCS1 (stereo unspecified) | 1.06
O=C(CCOc1ccc(Br)cc1)N1CCN(c2cnccn2)CC1 | 0.207
O=C(c1cccnc1)N1CCn2nnc(COc3ccccn3)c2C1 | -76.2
CCc1ccsc1C(=O)N1CCCC(c2noc(C)n2)C1 (stereo unspecified) | 3.77
COC(=O)C(C)(C)NC(=O)c1cnc(C(C)(C)C)s1 | 3.87
CC(Cc1cn(CCc2nnn[nH]2)nn1)c1ccccc1 (stereo unspecified) | 3.78
CC(Oc1ccccc1C(F)(F)F)C(=O)NS(=O)(=O)C(C)C (stereo unspecified) | -7.19
Cc1nnn2c1COCC(CNCc1nccs1)C2 (stereo unspecified) | -109
CCc1nc(CNC2CCN(S(C)(=O)=O)CC2)cs1 | 0.684
Cc1csc2ncc(-c3ccnc(NC4CCOCC4)n3)c(=O)n12 | -4.36
COCCOc1ccccc1CNCC1COC2(CCCC2)O1 (stereo unspecified) | -143
O=C(CC1CCC1)N1CCCC(CO)(CC2CC2)C1 (stereo unspecified) | 7.18

SMILES | cytotoxicity at 10 µM [%]
O=C(Nc1ccnc(OC2CCOC2)c1)c1ccc(F)cc1Cl (stereo unspecified) | 3.44
O=C(c1c[nH]c(=O)[nH]1)N1CCCC2(CCC(=O)N(C3CCCC3)C2)C1 (stereo unspecified) | -3.74
CC(=O)Nc1sc2c(c1C(=O)O)CCc1ccccc1-2 | 0.513
N[C@@H]1CC[C@@H]1NC(=O)c1ccccc1OC(F)(F)C(F)F | 1.5
O=C(C1CCOCC1)N1CCc2ncnc(-c3ccc(F)cc3)c2CC1 | -6.28
Cn1cnnc1-c1cncc(NCc2cccc3c2OC(C)(C)C3)c1 | 7.84
Cc1cc(C)n(CCN2CCN(C(=O)c3ccc(Br)o3)CC2)n1 | -8.46
Cc1nc(NCCc2ccc(Cl)cc2)cc(C(=O)N2CCCCC2)n1 | -23
Cc1cc(-c2nc(-c3c(C)ncc4c3CCNC4)no2)nc(C)n1 | 4.43
CC(C)N1Cc2cccc(NCC(=O)N(C)C3CCCCC3)c2C1 | 4.83
Cc1nc(CNC(C)c2cccc(N3CCCC3=O)c2)cs1 (stereo unspecified) | 5.01
CC1CCN(CCNC(=O)c2ccn(-c3ccc(F)cc3)n2)CC1 | -15.6
c1ccc(Cn2ccnc2CNCC2CCCN2c2cccnn2)cc1 (stereo unspecified) | -9.86
O=C(NC1CC1)N1CC[C@H]2[C@H]1CCN2c1ncccn1 | 3.08
CC[C@H](C)[C@H](N)C(=O)N1CC(=O)c2sc(NC3CCCCC3)nc2C1 | -13.7
CN(Cc1cccnc1N)Cc1cccc2ncccc12 | 53.8
CS(=O)(=O)NCc1ncn2c1CN(CCN1CCCC1)CCC2 | -74.9
O=C(c1ccc(O)nc1)N1CCN(C(=O)c2ccc(F)cc2F)CC1 | -1.35
CCN(Cc1nc(COC)no1)C(=O)CCn1c(C)cc2ccccc21 | -0.0679
O=C(CN1CC(n2cccn2)C1)NCC1(c2ccccc2)CCC1 | -3.14
CC(C)(C)c1ncc(C(=O)NCc2ccccc2CN2CCCC2)s1 | -8.98
c1cnnc(N2CCCC2CNCc2cnc(N3CCCC3)nc2)c1 (stereo unspecified) | 7.96
CCCN1CC(C(=O)Nc2ccccn2)CC1=O (stereo unspecified) | -16.4

SMILES | cytotoxicity at 10 µM [%]
COc1c(NC(=O)N(C)CCOc2ccc(F)cc2)c(C)nn1C | 1.4
O=C(Cn1cnnn1)NCC1(O)CCCc2ccccc21 (stereo unspecified) | -42.3
COc1ccc(C[C@H]2CN(C(=O)c3cnoc3)CC[C@@H]2OC)cc1 | 4.09
CCn1ncc2c1NC(=O)CC2c1cnc(-c2ccccn2)nc1 (stereo unspecified) | -7.76
O=C1CCC2(CCN(Cc3ccoc3)CC2)N1OCc1ccccc1F | 2.37
CC(C)OCCn1nnnc1Cc1ccc(Br)cc1 | -5.58
CN(C)CC1CN(Cc2cccc(C(=O)N(C)C)c2)CCO1 (stereo unspecified) | -0.729
CCSc1ncccc1C(=O)NCc1ccc(N(C)C)cc1 | 4.36
Cc1nc(C)n(CC2CCCN2c2ncnc3sccc23)n1 (stereo unspecified) | -1.09
CCN(CCS(=O)(=O)CC)CC1CCCO1 (stereo unspecified) | -0.157
Cn1ccc(-c2cc(C(=O)N3CCC(C(N)=O)CC3)c3ccccn23)n1 | -105
Fc1cccc(-n2ccc(CN3CCCC3Cn3cncn3)n2)c1 (stereo unspecified) | -9.43
CCC(C(=O)NCC1=CCCN(C)C1)c1ccccc1 (stereo unspecified) | -2.65
COc1ccc(CN2C[C@H]3C[C@H](CN(C)C)O[C@H]3C2)cc1 | -7.4
COc1ccc2c(c1)OCC(Cc1ccc(CN)cn1)C2 (stereo unspecified) | -1.84
O=C(Cc1cn2ccsc2n1)N1CCCC(n2ccnc2)C1 (stereo unspecified) | -8.22
Cc1occc1C(=O)NCC(=O)N1CCCC(c2ccccc2)CC1 (stereo unspecified) | 6.35
Cc1ccc(OCCN(C)Cc2nccn2C)c(C)c1 | 5.51
Cc1c(C(C)Nc2ncnc3sccc23)cnn1C (stereo unspecified) | 40.1
Cc1c(Cl)c(C(F)(F)F)nn1C(C)C(=O)NC1CCN(C)CC1 (stereo unspecified) | -3.13
COC(=O)c1ccc2nc(CO[C@H]3CN(CC4CC4)C[C@H]3F)[nH]c2c1 | 2.52
CCCS(=O)(=O)NC1CCc2c(ccc(=O)n2CC2CC2)C1 (stereo unspecified) | -67.3
O=C1CC2(CCCNC2)C(=O)N1Cc1cccc(F)c1 (stereo unspecified) | 3.56

SMILES | cytotoxicity at 10 µM [%]
Cc1ncsc1-c1nc(CC2CCN(C)CC2)nn1Cc1ccccc1 | 10.2
COc1ccc(CN2C[C@@H]3CN(Cc4ccoc4)C[C@@H]3C2=O)cc1 | -8.37
Cc1cc(C)n(CCC2CC(=O)Nc3cc4[nH]ncc4cc32)n1 (stereo unspecified) | -6.17
Cc1ccc(C(=O)N2CCC3(CC2)COCCN(S(C)(=O)=O)C3)cc1C | 3.27
COCCOCC1(CNC(=O)c2ccc(OC)cc2)C[C@@H](O)[C@@H](O)C1 (stereo partly specified) | 0.0221
CNC(=O)C1CCCCN1C(=O)c1sc(-c2ccc(C)o2)nc1C (stereo unspecified) | 4.45
Cc1cc(-c2nn(C)c(Cl)c2CN2CCN(C)C(C(=O)O)C2)no1 (stereo unspecified) | -0.0938
CS(=O)(=O)CCN1CCCC1c1noc(C2CC2)n1 (stereo unspecified) | -6.82
Cc1ncc(CN2C[C@H]3CC(OCc4ccccc4)C[C@H]3C2)cn1 (stereo partly specified) | -24.3
O=C1CC(NS(=O)(=O)NCc2ccccc2)CN1c1ccccc1Cl (stereo unspecified) | -5.68
O=c1c2cc3c(cc2nnn1Cc1ccccc1)OCCO3 | 7.38
Cc1cc(CN(C)CC2CCCCC2)no1 | 13.2
Cc1nc(N(C)C)cc(C2(C)CCCNC2)n1 (stereo unspecified) | 2.05
O=C(CSc1ccc2c(c1)OCCO2)NS(=O)(=O)c1ccccc1Cl | -4.46
CN(C)[C@@H]1CN(Cc2cccnc2)C[C@H]1c1cn(C)c2ccccc12 | 1.44
Cc1nnc(C(C)N2CCN(Cc3ccc(C(F)(F)F)cc3)CC2)o1 (stereo unspecified) | 8.15
NC(=O)NC(=O)CNc1cccc(C(=O)c2ccccc2)c1 | 7.95
O=C(NCCc1cc(N2CCOCC2)nc(N2CCCC2)n1)C1CC1 | 6.8
Cc1nnc(NCC2(c3ccccc3)CCC2)c(C#N)c1C | 19.9
Cc1noc(C)c1Cn1cc(I)cc(C)c1=O | 4.92
Cc1csc(N2CCCN(Cc3noc(C)n3)CC2)n1 | -4.26
CCOc1ccc(C(F)(F)F)cc1NCc1nc(C)c(C)o1 | -45.3
CCn1cc(CCC(=O)NCc2csc(C3CC3)n2)c(C)n1 | -8.78

SMILES | cytotoxicity at 10 µM [%]
OC1CCN(c2ccccc2NCc2nc(-c3cccs3)no2)CC1 | 10.8
CCc1cnc(CCNC(C)CC(=O)Nc2cccc(C)c2C)s1 (stereo unspecified) | 6.69
CCc1c(C(=O)N2CC[C@H](N3CCOCC3)[C@H](CCCO)C2)csc1C | -141
FC(F)(F)C1CCCn2c(CNCc3ccco3)nnc21 (stereo unspecified) | -9.5
Cc1ncsc1C(=O)NC1CCN(Cc2ccc(C(N)=O)cc2)CC1 | -15
CO[C@@H]1CCN(C(=O)Cc2ccc(F)cc2)[C@@H]1Cc1cccnc1 | 10.1
Cc1nn(C)c(C)c1CN(C)C(=O)C1COc2ccccc2C1 (stereo unspecified) | -3.35
O=C(NC1CCCC1)[C@H]1CC[C@@H]2[C@@H](CCN2c2ncc(F)cn2)O1 | 0.441
Cc1c(C(=O)N2CCC(c3nc(C)n4ccsc34)CC2)cnn1C | -4.41
c1csc(CN2CC3(CCN(Cc4ccsc4)C3)C2)n1 | -2.65
Cn1nc(CNc2ncccn2)c2c1CN(c1cnccn1)CC2 | -107
N#Cc1ccccc1CNC(C(=O)N1CCOCC1)c1ccccc1 (stereo unspecified) | 11
Cc1cc(N(Cc2ccon2)S(C)(=O)=O)ccc1Br | 4.51
CN1CCCCC1(C)C(=O)N1CCC(c2ccccn2)CC1 (stereo unspecified) | 1.66
O=C(Cn1cccn1)Nc1ccc(N2CCCCC2)cc1 | 0.955
COCCO[C@H]1CCN(Cc2ccoc2)[C@H]1Cc1cccnc1 | -3.85
Clc1ccccc1CCN1CCN(c2ccc3nncn3n2)CC1 | 1.78
Cc1noc(C)c1C(=O)N1CCOC2(COCCN(C(C)C)C2)C1 (stereo unspecified) | 2.71
COC(=O)CNC(=O)c1c(-n2cnnn2)sc2c1CCCC2 | 10.6
